Experimental findings from ChEMBL document CHEMBL1126620, “Systematic substitution of an oxytocin antagonist with D-amino acids: unexpected high antagonistic potency of the D-Cys6-substituted analogue” (J Med Chem, 1993) are described below.

A value given as a limit tells only on which side of the number the result lay.

One assay deals with Rattus norvegicus. The assay is described as follows: In vivo evaluation for the competitive antagonism of Antidiuretic action in the rat determined by the rat antidiuretic assay. To be noted: Urine, read-out: pA2 (converted).
Regarding `CC[C@H](C)[C@@H]1NC(=O)[C@@H](Cc2c[nH]c3ccccc23)NC(=O)CC2(CCCCC2)SSC[C@@H](C(=O)N2CCC[C@H]2C(=O)N[C@H](CCCN=C(N)N)C(=O)NCC(N)=O)NC(=O)[C@H](CC(N)=O)NC(=O)[C@H](CCC(N)=O)NC1=O`, the Kb is > 2510 nM.
Still for that read-out and setting: to `CC[C@H](C)[C@@H]1NC(=O)[C@@H](Cc2c[nH]c3ccccc23)NC(=O)CC2(CCCCC2)SSC[C@@H](C(=O)N2CCC[C@H]2C(=O)N[C@@H](CCCN=C(N)N)C(=O)NCC(N)=O)NC(=O)[C@H](CC(N)=O)NC(=O)[C@H](CCC(N)=O)NC1=O` belongs > 1260 nM.
On the same count and under the same terms, to `CC[C@H](C)[C@@H]1NC(=O)[C@@H](Cc2c[nH]c3ccccc23)NC(=O)CC2(CCCCC2)SSC[C@H](C(=O)N2CCC[C@H]2C(=O)N[C@@H](CCCN=C(N)N)C(=O)NCC(N)=O)NC(=O)[C@H](CC(N)=O)NC(=O)[C@H](CCC(N)=O)NC1=O` belongs > 501 nM.

Another assay is filed under the species Rattus norvegicus. The assay is described as follows: In vitro competitive antagonist effect of OT contractile action in the rat uterus determined by the rat oxytocic assay in presence of Mg2+. The class given is functional. To be noted: read-out: pA2 (converted). An outline of the steps: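 Isolated rat uterus, oxytocin-induced contraction, bath containing magnesium salts; pA2 (negative log molar antagonist concentration halving agonist response) obtained by Schild method from at least four separate assays.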
Take `CC[C@H](C)[C@@H]1NC(=O)[C@@H](Cc2c[nH]c3ccccc23)NC(=O)CC2(CCCCC2)SSC[C@@H](C(=O)N2CCC[C@H]2C(=O)N[C@@H](CCCNC(=N)N)C(=O)NCC(N)=O)NC(=O)[C@H](CC(N)=O)NC(=O)[C@@H]([C@H](C)O)NC1=O`: the Kb was 11200 nM.
Same read-out and setting: then `CC[C@H](C)[C@@H]1NC(=O)[C@@H](Cc2c[nH]c3ccccc23)NC(=O)CC2(CCCCC2)SSC[C@@H](C(=O)N2CCC[C@H]2C(=O)N[C@H](CCCN=C(N)N)C(=O)NCC(N)=O)NC(=O)[C@H](CC(N)=O)NC(=O)[C@H](CCC(N)=O)NC1=O`, with 12.3 nM; and `CC[C@@H](C)[C@H]1NC(=O)[C@@H](Cc2c[nH]c3ccccc23)NC(=O)CC2(CCCCC2)SSC[C@@H](C(=O)N2CCC[C@H]2C(=O)N[C@@H](CCCN=C(N)N)C(=O)NCC(N)=O)NC(=O)[C@H](CC(N)=O)NC(=O)[C@H](CCC(N)=O)NC1=O`, with 5890 nM.
Still for that read-out and setting: then `CC[C@H](C)[C@@H]1NC(=O)[C@@H](Cc2c[nH]c3ccccc23)NC(=O)CC2(CCCCC2)SSC[C@@H](C(=O)N2CCC[C@@H]2C(=O)N[C@@H](CCCN=C(N)N)C(=O)NCC(N)=O)NC(=O)[C@H](CC(N)=O)NC(=O)[C@H](CCC(N)=O)NC1=O`, with 14.1 nM.
Same read-out and setting: then `CC[C@H](C)[C@@H]1NC(=O)[C@@H](Cc2c[nH]c3ccccc23)NC(=O)CC2(CCCCC2)SSC[C@@H](C(=O)N2CCC[C@H]2C(=O)N[C@@H](CCCN=C(N)N)C(=O)NCC(N)=O)NC(=O)[C@H](CC(N)=O)NC(=O)[C@@H](CCCNC(N)=O)NC1=O`, with 3090 nM; and `CC[C@H](C)[C@H]1NC(=O)[C@@H](Cc2c[nH]c3ccccc23)NC(=O)CC2(CCCCC2)SSC[C@@H](C(=O)N2CCC[C@H]2C(=O)N[C@@H](CCCN=C(N)N)C(=O)NCC(N)=O)NC(=O)[C@H](CC(N)=O)NC(=O)[C@H](CCC(N)=O)NC1=O`, with 7760 nM.
With `CC[C@H](C)[C@@H]1NC(=O)[C@@H](Cc2c[nH]c3ccccc23)NC(=O)CC2(CCCCC2)SSC(C)(C)[C@H](C(=O)N2CCC[C@H]2C(=O)N[C@@H](CCCNC(=N)N)C(=O)NCC(N)=O)NC(=O)[C@H](CC(N)=O)NC(=O)[C@H](CCC(N)=O)NC1=O`, the Kb was 10.5 nM.
Same read-out and setting: to `CC[C@H](C)[C@@H]1NC(=O)[C@@H](Cc2c[nH]c3ccccc23)NC(=O)CC2(CCCCC2)SSC[C@@H](C(=O)N2CCC[C@H]2C(=O)N[C@@H](CCCN=C(N)N)C(=O)NCC(N)=O)NC(=O)[C@H](CC(N)=O)NC(=O)[C@@H](CC(N)=O)NC1=O` belongs 3890 nM; to `CC[C@H](C)[C@@H]1NC(=O)[C@@H](Cc2c[nH]c3ccccc23)NC(=O)CC2(CCCCC2)SSC[C@H](C(=O)N2CCC[C@H]2C(=O)N[C@@H](CCCN=C(N)N)C(=O)NCC(N)=O)NC(=O)[C@H](CC(N)=O)NC(=O)[C@H](CCC(N)=O)NC1=O`, 5.13 nM.
